According to ChEMBL document CHEMBL3526050, “Elucidation of the metabolic pathways and the resulting multiple metabolites of almorexant, a dual orexin receptor antagonist, in humans” (Drug Metab Dispos, 2013):
Where “and” joins values, the source holds several entries; their conditions need not be identical. Equal values may be shown once.

What was measured:
[1] = system: Homo sapiens; assay: Half life in healthy human treated with [14C]almorexant at 200 mg, po dosed as single dose; assay type: ADME, organism-based; details: in vivo
How it was run: (§1)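 Plasma parent and metabolites M3, M5, M6, M8 after one 200 mg oral 14C dose in 6 fasted male subjects, sampled 0.17–240 h. Validated LC-MS/MS with penta-deuterated internal standards and positive ESI. Low range 0.4/1.0–100 ng/mL using supported liquid extraction, high range 50–1000 ng/mL using protein precipitation. Noncompartmental analysis, geometric means (95% CI), Tmax median (range).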

[2] = system: Homo sapiens; assay: Cmax in healthy human treated with [14C]almorexant at 200 mg, po dosed as single dose; assay type: ADME, organism-based; design: dose 200 mg, route oral; details: in vivo
[3] = system: Homo sapiens; assay: AUC (0 to infinity) in healthy human treated with [14C]almorexant at 200 mg, po dosed as single dose; assay type: ADME, organism-based, Plasma; design: dose 200 mg, route oral, time infinity; details: in vivo
[4] = Drug level in feces of healthy human treated with [14C]almorexant at 200 mg, po dosed as single dose; assay type: ADME, organism-based; details: in vivo
How it was run: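 Feces pooled by weight across 6 subjects (0–48 to 192–332 h) and extracted three times with acetonitrile, then dried and reconstituted. Analyzed by radio-LC-MS/MS with a methanol/acetonitrile gradient and scintillation-counted fractions. Procedural recovery was 73.0%. Reported as percent of administered radioactive dose.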

[5] = system: Plasma; assay: Drug level in plasma of healthy human treated with [14C]almorexant at 200 mg, po dosed as single dose; assay type: ADME, organism-based; details: in vivo
How it was run: (§2)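 Plasma from 6 subjects given one 200 mg oral 14C dose, pooled over at least 2 time points and acetonitrile-precipitated. Radio-LC-MS/MS used a C18 column with ammonium formate pH 4.0/acetonitrile gradient and 0.15-min fractions scintillation-counted. Peak radioactivity converted to ng-equivalents/mL to give AUC0-t. Co-eluting metabolites grouped and expressed relative to parent AUC and to total radioactivity.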

[6] = system: Homo sapiens; assay: Tmax in healthy human treated with [14C]almorexant at 200 mg, po dosed as single dose; assay type: ADME, organism-based; details: in vivo; how it was run: as §1
[7] = Absolute bioavailability in po dosed healthy human; assay type: ADME, organism-based; details: in vivo
[8] = Tmax in po dosed healthy human receiving additional evening dose; assay type: ADME, organism-based; details: in vivo
[9] = Clearance in po dosed healthy human; assay type: ADME, organism-based; details: in vivo
[10] = system: Homo sapiens; assay: Volume of distribution in po dosed healthy human; assay type: ADME, organism-based; details: in vivo
[11] = Terminal half life in po dosed healthy human; assay type: ADME, organism-based; details: in vivo, read-out: beta t1/2 (converted)
[12] = Tmax in po dosed healthy human; assay type: ADME, organism-based; details: in vivo
[13] = system: Homo sapiens; assay: Drug level in healthy human treated with [14C]almorexant at 200 mg, po dosed as single dose relative to almorexant; assay type: ADME, organism-based; details: in vivo; how it was run: as §2
[14] = system: Homo sapiens; assay: Tlast in healthy human treated with [14C]almorexant at 200 mg, po dosed as single dose; assay type: ADME, organism-based; details: in vivo; how it was run: as §2
[15] = Tmax in healthy human at 200 mg, po dosed as single dose; assay type: ADME, organism-based; details: in vivo; how it was run: as §1
[16] = system: Homo sapiens; assay: AUC (0 to t) in healthy human treated with [14C]almorexant at 200 mg, po dosed as single dose; assay type: ADME, organism-based, Plasma; details: in vivo; how it was run: as §2
[17] = system: Homo sapiens; assay: Drug level in healthy human treated with [14C]almorexant at 200 mg, po dosed as single dose relative to total radioactivity; assay type: ADME, organism-based; details: in vivo; how it was run: as §2
[18] = system: Homo sapiens; assay: Toxicity in healthy human assessed as effect on vital signs parameters at 200 mg, po dosed as single dose; assay type: organism-based; details: in vivo
[19] = AUC (0 to infinity) in healthy human at 200 mg, po dosed as single dose; assay type: ADME, organism-based; design: dose 200 mg, route oral, time infinity; details: plasma; how it was run: as §1
[20] = system: Homo sapiens; assay: Toxicity in healthy human assessed as effect on clinical laboratory parameters at 200 mg, po dosed as single dose; assay type: organism-based; details: in vivo
[21] = system: Blood; assay: Cmax in healthy human whole blood assessed as radioactivity at 200 mg, po dosed as single dose; assay type: ADME, organism-based; design: dose 200 mg, route oral; details: in vivo
How it was run: (§3)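 Six fasted healthy male subjects given one oral capsule of 200 mg almorexant with about 84 µCi 14C. EDTA blood taken pre-dose to 240 h. Whole blood (solubilized, peroxide-treated) and plasma counted in triplicate by liquid scintillation. Noncompartmental PK: Cmax/Tmax read directly, linear trapezoidal AUC extrapolated via λz, t1/2 = ln2/λz. Geometric mean (95% CI), Tmax median (range).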

[22] = system: Plasma; assay: Cmax in healthy human plasma assessed as radioactivity at 200 mg, po dosed as single dose; assay type: ADME, organism-based; design: dose 200 mg, route oral; details: in vivo; how it was run: as §3
[23] = system: Blood; assay: Half life in healthy human whole blood assessed as radioactivity at 200 mg, po dosed as single dose; assay type: ADME, organism-based; details: in vivo; how it was run: as §3
[24] = Drug excretion in healthy human feces assessed as total radioactivity at 200 mg, po dosed as single dose; assay type: ADME, organism-based; details: in vivo
How it was run: (§4)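 Urine collected in 8-h then 24-h intervals, and all feces for 10 days (longer if recovery <90%) after one 200 mg oral 14C dose in 6 fasted males. Urine counted directly by liquid scintillation. Feces homogenized in water, and about 300 mg aliquots combusted before counting, done in triplicate. Stearic acid 14C quality controls were included.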

[25] = Ratio of drug level in whole blood to plasma in healthy human at 200 mg, po dosed as single dose; assay type: ADME, organism-based; details: whole blood and plasma; how it was run: as §3
[26] = system: Homo sapiens; assay: Toxicity in healthy human at 200 mg, po dosed as single dose; assay type: organism-based; details: in vivo
[27] = system: Homo sapiens; assay: Toxicity in healthy human assessed as effect on ECG variables parameters at 200 mg, po dosed as single dose; assay type: organism-based; details: in vivo
[28] = Half life in healthy human at 200 mg, po dosed as single dose; assay type: ADME, organism-based; details: in vivo; how it was run: as §1
[29] = system: Homo sapiens; assay: Tmax in healthy human assessed as total radioactivity at 200 mg, po dosed as single dose; assay type: ADME, organism-based; details: in vivo; how it was run: as §3
[30] = system: Blood; assay: AUC (0 to infinity) in healthy human whole blood assessed as radioactivity at 200 mg, po dosed as single dose; assay type: ADME, organism-based; design: dose 200 mg, route oral, time infinity; details: in vivo; how it was run: as §3
[31] = Drug excretion in healthy human urine assessed as total radioactivity at 200 mg, po dosed as single dose; assay type: ADME, organism-based; details: in vivo; how it was run: as §4
[32] = system: Homo sapiens; assay: AUC (0 to t) in healthy human at 200 mg, po dosed as single dose; assay type: ADME, organism-based, Plasma; details: in vivo; how it was run: as §2
[33] = system: Blood; assay: Tmax in healthy human whole blood assessed as radioactivity at 200 mg, po dosed as single dose; assay type: ADME, organism-based; details: in vivo; how it was run: as §3
[34] = system: Homo sapiens; assay: AUC (0 to t) in healthy human assessed as total radioactivity at 200 mg, po dosed as single dose; details: in vivo
[35] = system: Homo sapiens; assay: Toxicity in healthy human assessed as incidence of adverse events at 200 mg, po dosed as single dose; assay type: organism-based; details: in vivo
[36] = system: Plasma; assay: AUC (0 to infinity) in healthy human plasma assessed as radioactivity at 200 mg, po dosed as single dose; assay type: ADME, organism-based; design: dose 200 mg, time infinity, route oral; details: in vivo; how it was run: as §3
[37] = system: Plasma; assay: Tmax in healthy human plasma assessed as radioactivity at 200 mg, po dosed as single dose; assay type: ADME, organism-based; details: in vivo; how it was run: as §3
[38] = system: Plasma; assay: Half life in healthy human plasma assessed as radioactivity at 200 mg, po dosed as single dose; assay type: ADME, organism-based; details: in vivo; how it was run: as §3
[39] = system: Homo sapiens; assay: Drug level in healthy human at 200 mg, po dosed as single dose relative to total radioactivity; assay type: ADME, organism-based; details: in vivo; how it was run: as §2
[40] = Cmax in healthy human at 200 mg, po dosed as single dose; assay type: ADME, organism-based; design: dose 200 mg, route oral; details: in vivo; how it was run: as §1
[41] = system: Homo sapiens; assay: Tlast in healthy human at 200 mg, po dosed as single dose; assay type: ADME, organism-based; details: in vivo; how it was run: as §2
[42] = system: Homo sapiens; assay: Tlast in healthy human assessed as total radioactivity at 200 mg, po dosed as single dose; assay type: ADME, organism-based; details: in vivo
[43] = system: Homo sapiens; assay: Cmax in healthy human assessed as total radioactivity at 200 mg, po dosed as single dose; assay type: ADME, organism-based; design: dose 200 mg, route oral; details: in vivo; how it was run: as §3

CNC(=O)[C@@H](c1ccccc1)[n+]1ccc2cc(OC)c(OC)cc2c1CCc1ccc(C(F)(F)F)cc1
t1/2 [1]: 26.3 h
Cmax [2]: 80.4 ng/mL
AUC [3]: 282 ng·h/mL
Drug metabolism [4]: metabolite_detected
Drug metabolism [5]: metabolite_detected
Tmax [6]: 0.9 h

CNC(=O)[C@@H](c1ccccc1)[n+]1ccc2cc(O)c(OC)cc2c1CCc1ccc(C(F)(F)F)cc1
Drug metabolism [4]: metabolite_detected

COc1cc2cc[n+]([C@@H](C(N)=O)c3ccccc3)c(CCc3ccc(C(F)(F)F)cc3)c2cc1OC
Drug metabolism [4]: metabolite_detected
Drug metabolism [5]: metabolite_detected

COc1cc2c(cc1OC)[C@H](CC(O)c1ccc(C(F)(F)F)cc1)NCC2 (stereo not given in full)
Drug metabolism [5]: metabolite_detected

CNC(=O)[C@@H](c1ccccc1)N1CCc2cc(OC)c(OC)cc2[C@@H]1CCc1ccc(C(F)(F)F)cc1 [ALMOREXANT]
bioavailability [7]: 11.4%
Tmax [8]: 3 h
CL/F [9]: 717 mL/min
Vd [10]: 683 L
half-life [11]: 17.8 h
Tmax [12]: 0.8 h

CNC(=O)[C@@H](c1ccccc1)N1CCc2cc(O)c(O)cc2[C@@H]1CCc1ccc(C(F)(F)F)cc1
Drug metabolism [4]: metabolite_detected

COc1cc2c(cc1O)[C@H](CCc1ccc(C(F)(F)F)cc1)NCC2
Drug metabolism [5]: metabolite_detected

COc1cc2ccnc(CCc3ccc(C(F)(F)F)cc3)c2cc1OC
Drug metabolism [5]: metabolite_detected

CNC(=O)[C@@H](c1ccccc1)N1CCc2cc(OC)c(O)cc2[C@@H]1CCc1ccc(C(F)(F)F)cc1
t1/2 [1]: 21.7 h
Cmax [2]: 61.4 ng/mL
AUC [3]: 386 ng·h/mL
Drug metabolism [4]: metabolite_detected
Drug metabolism [5]: metabolite_detected
Tmax [6]: 1 h

COc1cc2c(cc1OC)[C@H](CCc1ccc(C(F)(F)F)cc1)NC[C@H]2O (racemic)
Drug uptake [13]: 28.1%
Tlast [14]: 1.6 h
Tmax [15]: 1.6 h
AUCt [16]: 17.2 ng.Eq.hr/ml
Drug uptake [17]: 0.03%

COc1cc2c(cc1OC)[C@H](CCc1ccc(C(F)(F)F)cc1)NCC2
Drug uptake [13]: 541%
Tlast [14]: 11 h
t1/2 [1]: 10.4 h
AUCt [16]: 331 ng.Eq.hr/ml
Cmax [2]: 99.4 ng/ml and 49 ng.Eq/ml
AUC [3]: 1039 ng·h/mL
Drug metabolism [5]: metabolite_detected
Tmax [6]: 1.5 h
Drug uptake [17]: 0.61%

CNC(=O)[C@@H](c1ccccc1)N1CCc2cc(O)c(OC)cc2[C@@H]1CCc1ccc(C(F)(F)F)cc1
t1/2 [1]: 22.1 h
Cmax [2]: 25.7 ng/mL
AUC [3]: 160 ng·h/mL
Drug metabolism [4]: metabolite_detected
Drug metabolism [5]: metabolite_detected
Tmax [6]: 0.8 h

CNC(=O)[C@@H](c1ccccc1)N1CCc2cc(OC)c(OC)cc2[14C@@H]1CCc1ccc(C(F)(F)F)cc1
Activity [18]: Non-toxic
AUC(0-inf) [19]: 262 ng·h/mL
Activity [20]: Non-toxic
Cmax [21]: 678 ng.Eq/ml
Tmax [15]: 0.8 h
Cmax [22]: 1060 ng.Eq/ml
t1/2 [23]: 39 h
Drug excretion [24]: 38.7%
blood plasma ratio [25]: 0.51
Activity [26]: Non-toxic
Activity [27]: Non-toxic
half-life [28]: 17.8 h
Tmax [29]: 1.6 h
AUC [30]: 26321 ng.Eq.hr/ml
Drug excretion [31]: 8.34%
AUCt [32]: 61.2 ng.Eq.hr/ml
Drug metabolism [4]: metabolite_detected
Tmax [33]: 1 h
AUC(0-t) [34]: 54100 ng.Eq.hr/ml
Drug metabolism [5]: metabolite_detected
Activity [35]: Non-toxic
AUC [36]: 51547 ng.Eq.hr/ml
Tmax [37]: 1 h
t1/2 [38]: 78 h
Drug uptake [39]: 0.11%
Cmax [40]: 113 ng/mL
Tlast [41]: 1.6 h
Tlast [42]: 300 h
Cmax [43]: 1050 ng.Eq/ml

COc1cc2c(cc1OC)[C@H](CC(O)c1ccc(C(F)(F)F)cc1)N([C@@H](C(N)=O)c1ccccc1)CC2 (stereo not given in full)
Drug uptake [13]: 28.1%
Tlast [14]: 1.6 h
Tmax [15]: 1.6 h
AUCt [16]: 17.2 ng.Eq.hr/ml
Drug metabolism [5]: metabolite_detected
Drug uptake [17]: 0.03%
